In data set [1] the target is T1, NAD-dependent protein deacetylase sirtuin-1 (Homo sapiens, UniProt Q96EB6).
T1 sequence (Q96EB6 whole entry): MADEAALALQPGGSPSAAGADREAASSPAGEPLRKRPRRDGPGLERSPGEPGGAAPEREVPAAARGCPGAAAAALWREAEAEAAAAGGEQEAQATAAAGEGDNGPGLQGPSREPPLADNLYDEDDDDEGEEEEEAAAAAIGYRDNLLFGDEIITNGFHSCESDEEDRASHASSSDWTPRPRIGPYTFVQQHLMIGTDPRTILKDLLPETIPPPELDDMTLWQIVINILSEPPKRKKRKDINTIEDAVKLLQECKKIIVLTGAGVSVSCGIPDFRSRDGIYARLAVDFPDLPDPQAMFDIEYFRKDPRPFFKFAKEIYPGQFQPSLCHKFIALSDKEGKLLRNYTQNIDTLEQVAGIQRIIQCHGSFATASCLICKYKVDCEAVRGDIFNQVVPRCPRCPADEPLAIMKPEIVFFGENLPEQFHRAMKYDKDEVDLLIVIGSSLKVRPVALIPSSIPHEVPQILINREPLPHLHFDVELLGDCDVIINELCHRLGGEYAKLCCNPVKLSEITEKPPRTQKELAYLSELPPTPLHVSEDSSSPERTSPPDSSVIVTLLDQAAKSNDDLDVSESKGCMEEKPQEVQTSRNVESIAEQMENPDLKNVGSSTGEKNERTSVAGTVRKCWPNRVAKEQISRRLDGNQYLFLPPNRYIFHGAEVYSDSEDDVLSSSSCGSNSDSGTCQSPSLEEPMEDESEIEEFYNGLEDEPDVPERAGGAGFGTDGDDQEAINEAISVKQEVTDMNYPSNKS
Nature of the data set: Inhibition of human SIRT1 using fluorogenic ZMAL as substrate incubated for 4 hrs in the presence of beta-NAD+ as cofactor by fluorescence based microplate reader analysis. In a few lines:
(§1)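 Recombinant SIRT1, SIRT2 or SIRT3 (0.5 U) in 50 mM Tris/HCl, 137 mM NaCl, 2.7 mM KCl with ZMAL 10.5 μM, β-NAD+ 500 μM and 8.3% (v/v) DMSO (final), plus compound; 4 h at 37 °C with shaking. Trypsin stop solution containing 8 mM nicotinamide added, 20 min at 37 °C, then fluorescence read. Single concentrations tested first; IC50 only for near-complete inhibitors; means of 3 experiments.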

Data set [2] has as its target T2, NAD-dependent protein deacetylase sirtuin-2 (Homo sapiens, UniProt Q8IXJ6).
T2 sequence (Q8IXJ6 whole entry): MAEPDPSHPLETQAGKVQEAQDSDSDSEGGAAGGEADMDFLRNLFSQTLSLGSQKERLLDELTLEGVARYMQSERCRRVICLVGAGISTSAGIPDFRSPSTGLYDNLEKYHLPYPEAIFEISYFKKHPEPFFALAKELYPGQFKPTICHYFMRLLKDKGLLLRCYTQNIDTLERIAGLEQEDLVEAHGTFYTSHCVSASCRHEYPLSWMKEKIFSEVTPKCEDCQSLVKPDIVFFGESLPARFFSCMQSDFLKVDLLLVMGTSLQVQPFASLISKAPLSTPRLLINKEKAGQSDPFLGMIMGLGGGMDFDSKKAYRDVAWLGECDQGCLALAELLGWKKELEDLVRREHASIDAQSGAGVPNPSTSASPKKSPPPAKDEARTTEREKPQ
The data set is described as follows: Inhibition of human SIRT2 using fluorogenic ZMAL as substrate incubated for 4 hrs in the presence of beta-NAD+ as cofactor by fluorescence based microplate reader analysis. The method in brief:
as §1

Data set [3] deals with T3, NAD-dependent protein deacetylase sirtuin-3, mitochondrial (Homo sapiens) (UniProt Q9NTG7).
T3 sequence (whole entry): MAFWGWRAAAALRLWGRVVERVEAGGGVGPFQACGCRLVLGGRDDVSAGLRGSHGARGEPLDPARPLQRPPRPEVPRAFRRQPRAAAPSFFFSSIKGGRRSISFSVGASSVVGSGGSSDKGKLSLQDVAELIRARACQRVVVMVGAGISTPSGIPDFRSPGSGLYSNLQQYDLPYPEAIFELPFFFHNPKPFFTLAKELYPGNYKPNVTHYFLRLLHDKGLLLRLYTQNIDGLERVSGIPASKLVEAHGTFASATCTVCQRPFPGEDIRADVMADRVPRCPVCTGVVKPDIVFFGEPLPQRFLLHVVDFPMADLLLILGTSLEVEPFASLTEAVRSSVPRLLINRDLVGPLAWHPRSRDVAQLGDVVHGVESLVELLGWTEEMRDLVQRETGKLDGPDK
The data set is described as follows: Inhibition of human SIRT3 using fluorogenic ZMAL as substrate at 1 mM incubated for 4 hrs in the presence of beta-NAD+ as cofactor by fluorescence based microplate reader analysis relative to control. In a few lines: as §1

Data set [4] concerns the target T3, NAD-dependent protein deacetylase sirtuin-3, mitochondrial (Homo sapiens). Nature of the data set: Inhibition of human SIRT3 using fluorogenic ZMAL as substrate at 250 uM incubated for 4 hrs in the presence of beta-NAD+ as cofactor by fluorescence based microplate reader analysis relative to control. In a few lines: as §1
Data set [5] addresses T4, NAD-dependent protein deacetylase sirtuin-2 (Homo sapiens) (UniProt Q8IXJ6).
T4 sequence (whole entry): T2 sequence (Q8IXJ6 whole entry)
The data set is described as follows: Inhibition of human SIRT2 using fluorogenic ZMAL as substrate at 250 uM incubated for 4 hrs in the presence of beta-NAD+ as cofactor by fluorescence based microplate reader analysis relative to control. The method in brief: as §1

Data set [6] is described as follows: Chemical stability of the compound in sirtuin assay buffer at pH 8.0 assessed as nicotinamide cleavage measured every 60 mins for 4 hrs by HPLC analysis. The conditions noted are these: read-out: Activity. It is filed as physicochemical.
Data set [7] addresses T5, NAD-dependent protein deacetylase sirtuin-1 (Homo sapiens) (UniProt Q96EB6).
T5 sequence (whole entry): T1 sequence (Q96EB6 whole entry)
Nature of the data set: Inhibition of human SIRT1 using fluorogenic ZMAL as substrate at 100 uM incubated for 4 hrs in the presence of beta-NAD+ as cofactor by fluorescence based microplate reader analysis relative to control. The method in brief: as §1

Data set [8] deals with T6, SIRT2 (NAD-dependent protein deacetylase sirtuin-2) (Homo sapiens, UniProt Q8IXJ6).
T6 sequence (Q8IXJ6 whole entry): T2 sequence (Q8IXJ6 whole entry)
Nature of the data set: Chemical stability of the compound in sirtuin assay buffer at pH 8.0 assessed as human SIRT2 mediated nicotinamide cleavage measured upto 4 hrs in the presence of ZMAL substrate by HPLC analysis. Format: ADME. The note with it: pH 8, probe ZMAL substrate, read-out: Activity.

For data set [9], the target named is T3, NAD-dependent protein deacetylase sirtuin-3, mitochondrial (Homo sapiens). The data set is described as follows: Inhibition of human SIRT3 using fluorogenic ZMAL as substrate at 100 uM incubated for 4 hrs in the presence of beta-NAD+ as cofactor by fluorescence based microplate reader analysis relative to control. In a few lines: as §1
Data set [10] deals with T5, NAD-dependent protein deacetylase sirtuin-1 (Homo sapiens). Nature of the data set: Inhibition of human SIRT1 using fluorogenic ZMAL as substrate at 250 uM incubated for 4 hrs in the presence of beta-NAD+ as cofactor by fluorescence based microplate reader analysis relative to control. In a few lines: as §1
Data set [11] is described as follows: Chemical stability of the compound in sirtuin assay buffer at pH 8.0 assessed as nicotinamide cleavage measured every 30 mins for 4 hrs by HPLC analysis. Format: physicochemical. The note with it: read-out: Activity.
The subject of data set [12] is Photorhabdus luminescens. The data set is described as follows: Displacement of [32P]NAD+ from Photorhabdus luminescens TccC3hvr ART domain assessed as inhibition of ADP-ribosylation of alpha-skeletal muscle actin preincubated for 15 mins followed by TccC3hvr addition and measured after 6 mins by SDS-PAGE based autoradiography. The conditions noted are these: dose 10-100 µM, time 21.0 min, DDE = dose-dependent effect. The method in brief:
(§2)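 α-Skeletal muscle actin 1 μM with 1 μM NAD+ plus [32P]NAD+ (0.5 μCi per sample) in G buffer (5 mM Tris-HCl, 0.2 mM CaCl2, 0.2 mM ATP, 0.5 mM DTT, pH 8.0). Compound (10, 30 or 100 μM) preincubated 15 min at 21 °C, then 70 nM TccC3hvr ART domain added; 6 min at 21 °C, stopped with SDS Laemmli buffer. SDS-PAGE (12.5%), autoradiography; % inhibition versus control.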

The test system of data set [13] is Photorhabdus luminescens. Nature of the data set: Displacement of [32P]NAD+ from Photorhabdus luminescens TccC3hvr ART domain assessed as inhibition of ADP-ribosylation of alpha-skeletal muscle actin at 100 uM preincubated for 15 mins followed by TccC3hvr addition and measured after 6 mins by SDS-PAGE based autoradiography. The conditions noted are these: time 21.0 min. The method in brief:
as §2

In the case of `NC(=O)c1ccc[n+]([C@@H]2O[C@H](COP(=O)(O)OP(=O)(O)OC[C@H]3O[C@@H](n4cnc5c(N)ncnc54)[C@H](O)[C@@H]3O)[C@@H](O)[C@@H]2N)c1`, the figures for the IC50 in data set [1] and in [2] were 176 µM and 153 µM, respectively. Also, in data set [3], the inhibition came out at 47%.

Regarding `[N-]=[N+]=N[C@@H]1C([n+]2cccc(C(N)=O)c2)O[C@H](COP(=O)(O)OP(=O)(O)OC[C@H]2O[C@@H](n3cnc4c(N)ncnc43)[C@H](O)[C@@H]2O)[C@H]1O` (stereo partly specified), the values for the inhibition in [4] and in [5] were 34% and 21%, respectively.

For `NC(=O)c1ccc[n+]([C@H]2O[C@H](COP(=O)(O)OP(=O)(O)OC[C@H]3O[C@@H](n4cnc5c(N)ncnc54)[C@H](O)[C@@H]3O)[C@@H](O)[C@H]2N)c1`, the inhibition in data set [4] stood at 13%; in data set [7], 13%; in data set [9], 8%; in data set [10], 63%. For the same compound, the degraded at 4 h in data set [6] turned out to be 4.1%. For the same compound, in data set [2], the IC50 came to 118 µM. The metabolised at 4 h in data set [8] was 4.1%.

On to `NC(=O)c1ccc[n+]([C@@H]2O[C@H](COP(=O)(O)OP(=O)(O)OC[C@H]3O[C@@H](n4cnc5c(N)ncnc54)[C@H](O)[C@@H]3O)[C@@H](O)[C@H]2N)c1`, for which the degraded at 4 h in [11] came out at 8.4%. The inhibition in [4] is 19%; in the data set with Photorhabdus luminescens [12] it was “Dde”; in [7], 18%; with Photorhabdus luminescens [13] it was 77%; in [9] it was 12%; in data set [10], 65%. For the same compound, the IC50 in [2] was found to be 151 µM. The metabolised at 4 h in data set [8] is 15.1%.

By IC50 is commonly meant the concentration that gives 50% inhibition. As a reminder, the inhibition is the change of the read-out against control, counted positive when it falls.

The values are drawn from ChEMBL document CHEMBL5126598, “Defined stereoisomers of 2″-amino NAD+ and their activity against human sirtuins and a bacterial (ADP-ribosyl) transferase” (Bioorg Med Chem, 2022).
